Results published in ChEMBL document CHEMBL1240476, “Synthesis and antiproliferative activity of indolizinophthalazine-5,12-dione derivatives, DNA topoisomerase IB inhibitors” (Eur J Med Chem, 2010).
pIC50: −log10 of the molar value.

Assays:
[1] = Cytotoxicity against human MCF7/ADR cells after 48 hrs by MTT assay; format: functional, cell-based; details: NCI/ADR-RES
NCI-H460 = assay: Cytotoxicity against human NCI-H460 cells after 48 hrs by MTT assay; format: functional, cell-based; details: NCI-H460, 48 h
MCF7 = assay: Cytotoxicity against human MCF7 cells after 48 hrs by MTT assay; format: functional, cell-based; details: MCF7, 48 h
[2] = Cytotoxicity against human GLC82 cells after 48 hrs by MTT assay; format: functional, cell-based; details: GLC82, 48 h
[3] = Inhibition of topoisomerase 1B-mediated relaxation of supercoiled pBR322 DNA at 125 uM after 30 mins by agarose gel electrophoresis
In short: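 TOP1-mediated relaxation of supercoiled DNA: enzyme and DNA incubated with serially diluted compound, 1 to 125 across four lanes. Controls were DNA without enzyme or drug, and DNA plus enzyme without drug. Read-out was the supercoiled versus relaxed DNA bands, scored as percent inhibition of TOP1 catalytic activity.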

[4] = Inhibition of topoisomerase 1B-mediated relaxation of supercoiled pBR322 DNA at 1 uM after 30 mins by agarose gel electrophoresis
In short: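 TOP1 relaxation of supercoiled DNA was run with enzyme, DNA and serially diluted drug (1 to 125). Controls were DNA without enzyme or drug, and DNA plus enzyme without drug. Supercoiled and relaxed DNA bands were resolved by gel and compared.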

SMILES | pIC50 [1] | pIC50 (NCI-H460) | pIC50 (MCF7) | pIC50 [2] | inhibition [3] | inhibition [4]
CCOC(=O)c1c2c(n3cc(C)ccc13)C(=O)c1cnncc1C2=O | 4.73 | 4.95 | 4.91 | 5.01 |  | 
CCOC(=O)c1c2c(n3cccc(Cl)c13)C(=O)c1cnncc1C2=O | 5.80 | 5.84 | 5.92 | 5.96 |  | 
CC[C@@]1(O)C(=O)OCc2c1cc1n(c2=O)Cc2cc3ccccc3nc2-1 [CAMPTOTHECIN] |  | < 4.60 |  | < 4.60 | 73% | 
CC(=O)c1c2c(n3ccccc13)C(=O)c1cnncc1C2=O | 4.95 | 4.67 |  | 4.61 |  | 
Cc1c2c(n3ccccc13)C(=O)c1cnncc1C2=O | 4.85 | 5.92 | 5.78 | 5.72 |  | 
CCOC(=O)c1c2c(n3ccccc13)C(=O)c1cnncc1C2=O | < 4.60 | < 4.60 | < 4.60 | < 4.60 |  | 
N#Cc1c2c(n3ccccc13)C(=O)c1cnncc1C2=O | 6.09 | 5.03 | 5.96 | 5.95 | 100% | 23%
CCOC(=O)c1c2c(n3cccc(O)c13)C(=O)c1cnncc1C2=O | < 4.60 | 4.63 | 4.68 | 4.94 |  | 
COC(=O)c1c2c(n3ccccc13)C(=O)c1cnncc1C2=O | 4.77 | 5.00 | 4.63 | 4.86 |  | 
CC(=O)c1c2c(n3cccc(F)c13)C(=O)c1cnncc1C2=O | 4.88 | 4.97 | 4.97 | 5.73 |  | 
CCOC(=O)c1c2c(n3cccc(C)c13)C(=O)c1cnncc1C2=O | 5.81 | 5.93 | 5.91 | 4.99 |  | 
O=C1c2cnncc2C(=O)c2c1cc1ccccn21 | 4.93 | 4.94 | 4.83 | 4.97 |  | 
